Calls of active or inactive are those of the source. No cut-off for these calls is given here.
Experiments:
[1] = test system: Human immunodeficiency virus 1; experiment: Inhibition of HIV1-induced cytopathogenicity in MT4 cells; format: functional, organism-based; conditions: Human immunodeficiency virus 1, MT4
How it was run: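 MT-4 cells were grown in RPMI 1640 with 10% heat-inactivated FCS and penicillin/streptomycin. Cells infected with HIV-1 IIIB (X4 strain) at MOI 0.01 were plated at 1.5 × 10⁴ cells/well with various compound concentrations. After 5 days at 37 °C in CO₂, viable cells were counted by MTT. EC50 for protection is the mean of ≥3 independent experiments.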

[2] = target: T1, C-X-C chemokine receptor type 4 (Homo sapiens, UniProt P61073); experiment: Inhibition of [125I]SDF1 binding to CXCR4 transfected in CHO cells; format: cell-based
T1 sequence (P61073 whole entry): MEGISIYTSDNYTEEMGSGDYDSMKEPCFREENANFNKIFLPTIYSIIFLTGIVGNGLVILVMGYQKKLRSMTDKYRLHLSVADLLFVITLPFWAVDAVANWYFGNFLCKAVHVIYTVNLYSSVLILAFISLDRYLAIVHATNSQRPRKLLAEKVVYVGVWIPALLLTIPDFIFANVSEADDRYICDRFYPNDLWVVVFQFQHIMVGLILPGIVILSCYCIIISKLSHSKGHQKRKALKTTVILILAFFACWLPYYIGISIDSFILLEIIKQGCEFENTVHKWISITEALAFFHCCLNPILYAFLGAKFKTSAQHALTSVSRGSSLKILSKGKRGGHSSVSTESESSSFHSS
How it was run: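 CXCR4-expressing stable CHO transfectants were harvested with trypsin-EDTA, recovered 4-5 h in complete medium, and washed in cold PBS with 2 mg/mL BSA. Cells at 1 × 10⁷/mL were incubated with 0.1 nM [¹²⁵I]-SDF-1 for 2 h on ice with agitation. Bound label was separated by centrifugation through oil and gamma-counted.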

[3] = target: T1, C-X-C chemokine receptor type 4; experiment: Antagonist activity against CXCR4 transfected in CHO cells upto 1 uM; format: functional, cell-based

| Structure (SMILES) | EC50 [1] | IC50 [2] | also measured |
| --- | --- | --- | --- |
| C[C@H]1NC(=O)CNC(=O)[C@H](Cc2ccc3ccccc3c2)NC(=O)[C@H](CCCNC(=N)N)NC(=O)[C@H](CCCNC(=N)N)NC1=O | 115 µM | > 1000 nM | – |
| C[C@@H]1NC(=O)[C@H](CCCNC(=N)N)NC(=O)[C@@H](CCCNC(=N)N)NC(=O)[C@@H](Cc2ccc(O)cc2)NC(=O)CNC1=O | > 120 µM | > 1000 nM | – |
| CN1C(=O)[C@@H](CCCNC(=N)N)NC(=O)[C@@H](Cc2ccc(O)cc2)NC(=O)CNC(=O)[C@H](Cc2ccc3ccccc3c2)NC(=O)[C@@H]1CCCNC(=N)N | 0.782 µM | 21 nM | – |
| CN1C(=O)CNC(=O)[C@H](Cc2ccc3ccccc3c2)NC(=O)[C@H](CCCNC(=N)N)NC(=O)[C@@H](CCCNC(=N)N)NC(=O)[C@H]1Cc1ccc(O)cc1 | – | 157 nM | – |
| N=C(N)NCCC[C@@H]1NC(=O)[C@@H](CCCNC(=N)N)NC(=O)[C@@H](Cc2ccc(O)cc2)NC(=O)[C@@H]2CCCCN2C(=O)[C@H](Cc2ccc3ccccc3c2)NC1=O | – | 640 nM | – |
| CN1C(=O)[C@@H](Cc2ccc(O)cc2)NC(=O)CNC(=O)[C@H](Cc2ccc3ccccc3c2)NC(=O)[C@H](CCCNC(=N)N)NC(=O)[C@H]1CCCNC(=N)N | 0.088 µM | 3 nM | – |
| C[C@@H]1NC(=O)[C@H](CCCNC(=N)N)NC(=O)[C@H](CCCNC(=N)N)NC(=O)[C@@H](Cc2ccc(O)cc2)NC(=O)CNC1=O | > 120 µM | > 1000 nM | – |
| C[C@@H]1NC(=O)[C@H](Cc2ccc3ccccc3c2)NC(=O)[C@H](CCCNC(=N)N)NC(=O)[C@H](CCCNC(=N)N)NC(=O)[C@@H](Cc2ccc(O)cc2)NC1=O | 20 µM | 170 nM | – |
| N=C(N)NCCC[C@@H]1NC(=O)[C@@H](CCCNC(=N)N)NC(=O)[C@@H](Cc2ccc(O)cc2)NC(=O)[C@H]2CCCN2C(=O)[C@H](Cc2ccc3ccccc3c2)NC1=O | – | > 1000 nM | – |
| CN1C(=O)[C@H](CCCNC(=N)N)NC(=O)[C@@H](Cc2ccc(O)cc2)NC(=O)CNC(=O)[C@H](Cc2ccc3ccccc3c2)NC(=O)[C@@H]1CCCNC(=N)N | 9.53 µM | 99 nM | – |
| C[C@H]1NC(=O)CNC(=O)[C@H](Cc2ccc3ccccc3c2)NC(=O)[C@H](CCCNC(=N)N)NC(=O)[C@@H](CCCNC(=N)N)NC1=O | 29 µM | 130 nM | – |
| C[C@H]1NC(=O)[C@H](Cc2ccc3ccccc3c2)NC(=O)[C@H](CCCNC(=N)N)NC(=O)[C@H](CCCNC(=N)N)NC(=O)[C@@H](Cc2ccc(O)cc2)NC1=O | 0.49 µM | 11 nM | – |
| C[C@@H]1NC(=O)CNC(=O)[C@@H](Cc2ccc(O)cc2)NC(=O)[C@H](CCCNC(=N)N)NC(=O)[C@H](CCCNC(=N)N)NC1=O | – | – | Activity [3]: inactive |
| C[C@H]1NC(=O)[C@@H](Cc2ccc(O)cc2)NC(=O)CNC(=O)[C@H](Cc2ccc3ccccc3c2)NC(=O)[C@H](CCCNC(=N)N)NC1=O | 16 µM | – | – |
| CN1C(=O)[C@H](CCCNC(=N)N)NC(=O)[C@@H](CCCNC(=N)N)NC(=O)[C@@H](Cc2ccc(O)cc2)NC(=O)CNC(=O)[C@@H]1Cc1ccc2ccccc2c1 | – | 563 nM | – |
| N=C(N)NCCC[C@@H]1NC(=O)[C@H](CCCNC(=N)N)NC(=O)[C@@H](Cc2ccc(O)cc2)NC(=O)[C@@H]2CCCN2C(=O)[C@H](Cc2ccc3ccccc3c2)NC1=O | – | > 1000 nM | – |
| N=C(N)NCCC[C@@H]1NC(=O)[C@H](CCCNC(=N)N)NC(=O)[C@@H](Cc2ccc(O)cc2)NC(=O)CCNC(=O)[C@H](Cc2ccc3ccccc3c2)NC1=O | 3 µM | 47 nM | – |
| C[C@@H]1NC(=O)CNC(=O)[C@@H](Cc2ccc(O)cc2)NC(=O)[C@@H](CCCNC(=N)N)NC(=O)[C@H](CCCNC(=N)N)NC1=O | – | – | Activity [3]: inactive |
| N=C(N)NCCC[C@@H]1NC(=O)[C@@H](CCCNC(=N)N)NC(=O)[C@@H](Cc2ccc(O)cc2)NC(=O)[C@@H]2CCCN2C(=O)[C@H](Cc2ccc3ccccc3c2)NC1=O | – | > 1000 nM | – |

| Structure (SMILES) | EC50 [1] | IC50 [2] | also measured |
| --- | --- | --- | --- |
| N=C(N)NCCC[C@@H]1NC(=O)[C@@H](CCCNC(=N)N)NC(=O)[C@@H](Cc2ccc(O)cc2)NC(=O)[C@H]2CCCCN2C(=O)[C@H](Cc2ccc3ccccc3c2)NC1=O | – | > 1000 nM | – |
| C[C@@H]1NC(=O)[C@H](CCCNC(=N)N)NC(=O)[C@H](CCCNC(=N)N)NC(=O)[C@@H](Cc2ccc(O)cc2)NC(=O)CN(C)C1=O | – | – | IC50 ([2]; cho): 167 nM |
| CN1C(=O)[C@H](CCCNC(=N)N)NC(=O)[C@H](CCCNC(=N)N)NC(=O)[C@@H](Cc2ccc(O)cc2)NC(=O)CNC(=O)[C@@H]1Cc1ccc2ccccc2c1 | – | 250 nM | – |
| C[C@H]1NC(=O)[C@H](Cc2ccc3ccccc3c2)NC(=O)[C@H](CCCNC(=N)N)NC(=O)[C@@H](CCCNC(=N)N)NC(=O)[C@@H](Cc2ccc(O)cc2)NC1=O | 0.67 µM | 11 nM | – |
| C[C@@H]1NC(=O)[C@H](Cc2ccc3ccccc3c2)NC(=O)CNC(=O)[C@@H](Cc2ccc(O)cc2)NC(=O)[C@H](CCCNC(=N)N)NC1=O | – | – | Activity [3]: inactive |
| CN1C(=O)CNC(=O)[C@H](Cc2ccc3ccccc3c2)NC(=O)[C@H](CCCNC(=N)N)NC(=O)[C@H](CCCNC(=N)N)NC(=O)[C@H]1Cc1ccc(O)cc1 | – | 128 nM | – |
| CN1CC(=O)N[C@H](Cc2ccc(O)cc2)C(=O)N[C@H](CCCNC(=N)N)C(=O)N[C@@H](CCCNC(=N)N)C(=O)N[C@@H](Cc2ccc3ccccc3c2)C1=O | – | 256 nM | – |
| N=C(N)NCCC[C@@H]1NC(=O)[C@@H](CCCNC(=N)N)NC(=O)[C@@H](Cc2ccc(O)cc2)NC(=O)CCNC(=O)[C@H](Cc2ccc3ccccc3c2)NC1=O | 38 µM | 350 nM | – |
| C[C@@H]1NC(=O)[C@H](CCCNC(=N)N)NC(=O)[C@@H](Cc2ccc(O)cc2)NC(=O)CNC(=O)[C@H](Cc2ccc3ccccc3c2)NC1=O | > 120 µM | > 1000 nM | – |
| N=C(N)NCCC[C@@H]1NC(=O)[C@H](CCCNC(=N)N)NC(=O)[C@@H](Cc2ccc(O)cc2)NC(=O)[C@@H]2CCCCN2C(=O)[C@H](Cc2ccc3ccccc3c2)NC1=O | – | > 1000 nM | – |
| C[C@@H]1NC(=O)[C@H](Cc2ccc3ccccc3c2)NC(=O)[C@H](CCCNC(=N)N)NC(=O)[C@@H](CCCNC(=N)N)NC(=O)[C@@H](Cc2ccc(O)cc2)NC1=O | 10 µM | 92 nM | – |
| N=C(N)NCCC[C@@H]1NC(=O)[C@@H](CCCNC(=N)N)NC(=O)[C@@H](Cc2ccc(O)cc2)NC(=O)CNC(=O)[C@H](Cc2ccc3ccccc3c2)NC1=O | 0.39 µM | – | – |
| C[C@@H]1NC(=O)[C@H](Cc2ccc3ccccc3c2)NC(=O)CNC(=O)[C@@H](Cc2ccc(O)cc2)NC(=O)[C@@H](CCCNC(=N)N)NC1=O | – | – | Activity [3]: inactive |
| N=C(N)NCCC[C@@H]1NC(=O)[C@H](CCCNC(=N)N)NC(=O)[C@@H](Cc2ccc(O)cc2)NC(=O)[C@H]2CCCCN2C(=O)[C@H](Cc2ccc3ccccc3c2)NC1=O | – | > 1000 nM | – |
| C[C@@H]1NC(=O)[C@@H](CCCNC(=N)N)NC(=O)[C@@H](Cc2ccc(O)cc2)NC(=O)CNC(=O)[C@H](Cc2ccc3ccccc3c2)NC1=O | 60 µM | > 1000 nM | – |
| N=C(N)NCCC[C@@H]1NC(=O)[C@H](CCCNC(=N)N)NC(=O)[C@@H](Cc2ccc(O)cc2)NC(=O)CNC(=O)[C@H](Cc2ccc3ccccc3c2)NC1=O | 0.16 µM | – | – |
| N=C(N)NCCC[C@@H]1NC(=O)[C@H](CCCNC(=N)N)NC(=O)[C@@H](Cc2ccc(O)cc2)NC(=O)[C@H]2CCCN2C(=O)[C@H](Cc2ccc3ccccc3c2)NC1=O | – | > 1000 nM | – |
| CN1C(=O)[C@@H](Cc2ccc(O)cc2)NC(=O)CNC(=O)[C@H](Cc2ccc3ccccc3c2)NC(=O)[C@H](CCCNC(=N)N)NC(=O)[C@@H]1CCCNC(=N)N | 1.4 µM | – | – |
| C[C@@H]1NC(=O)[C@@H](Cc2ccc(O)cc2)NC(=O)CNC(=O)[C@H](Cc2ccc3ccccc3c2)NC(=O)[C@H](CCCNC(=N)N)NC1=O | 12 µM | – | – |

Reference: ChEMBL document CHEMBL1139233, “Structure-activity relationships of cyclic peptide-based chemokine receptor CXCR4 antagonists: disclosing the importance of side-chain and backbone functionalities” (J Med Chem, 2007)
